Data taken from ChEMBL document CHEMBL1933006, “Mechanistic analysis of muraymycin analogues: a guide to the design of MraY inhibitors” (J Med Chem, 2011).
≈ marks a conversion by molar mass, not a printed value. Calls of active or inactive are those of the source. No cut-off for these calls is given here.

Assays:
Enterococcus faecalis [1] = experiment: Antibacterial activity against vancomycin-resistant Enterococcus faecalis SR7914 after 20 hrs by broth microdilution method; assay type: functional; settings: SR7914, 20 h
Outline: (§1)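 NCCLS broth microdilution in cation-adjusted Mueller–Hinton broth. Serial 2-fold compound dilutions were inoculated with 5 × 10⁴ CFU per 0.1 mL and incubated at 35 °C for 20 h before scoring the MIC.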

Enterococcus faecium [2] = experiment: Antibacterial activity against vancomycin-resistant Enterococcus faecium SR7917 after 20 hrs by broth microdilution method; assay type: functional; settings: SR7917, 20 h; outline: as §1
Staphylococcus aureus [3] = experiment: Antibacterial activity against methicillin-resistant Staphylococcus aureus isolate SR3637 after 20 hrs by broth microdilution method; assay type: functional; settings: isolate SR3637, 20 h; outline: as §1
Staphylococcus aureus [4] = experiment: Antibacterial activity against methicillin-sensitive […] Staphylococcus aureus ATCC 29213 after 20 hrs by broth microdilution method; assay type: functional; settings: ATCC 29213, 20 h; outline: as §1
Enterococcus faecalis [5] = experiment: Antibacterial activity against Enterococcus faecalis ATCC 29212 after 20 hrs by broth microdilution method; assay type: functional; settings: ATCC 29212, 20 h; outline: as §1
Enterococcus faecium [6] = experiment: Antibacterial activity against Enterococcus faecium ATCC 19434 after 20 hrs by broth microdilution method; assay type: functional; settings: ATCC 19434, 20 h; outline: as §1
HepG2 = experiment: Cytotoxicity against human HepG2 cells after 48 hrs by WST-8 assay; assay type: cell-based; settings: HepG2, 48 h
Outline: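 HepG2 cells in DMEM with 10% FBS were seeded at 1 × 10⁴ cells/well and treated 24 h later with varying concentrations for 48 h. WST-8 reagent was then added for 1.5 h at 37 °C, and absorbance read at 450 nm. Percentage growth inhibition was calculated against untreated cells, and IC50 was derived. Tunicamycin served as positive control.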

Bacillus subtilis = experiment: Antibacterial activity against Bacillus subtilis at 64 ug/ml; assay type: functional, organism-based
[7] = biological target: T1, Undecaprenyl-phosphate alpha-N-acetylglucosaminyl 1-phosphate transferase (Thermotoga maritima (strain ATCC 43589 / MSB8 / DSM 3109 / JCM 10099), UniProt Q9X1N5); experiment: Inhibition of Thermotoga maritima WecA using radiolabeled UDP-[14C]GlcNAc as substrate after 30 mins
T1 sequence (Q9X1N5 whole entry): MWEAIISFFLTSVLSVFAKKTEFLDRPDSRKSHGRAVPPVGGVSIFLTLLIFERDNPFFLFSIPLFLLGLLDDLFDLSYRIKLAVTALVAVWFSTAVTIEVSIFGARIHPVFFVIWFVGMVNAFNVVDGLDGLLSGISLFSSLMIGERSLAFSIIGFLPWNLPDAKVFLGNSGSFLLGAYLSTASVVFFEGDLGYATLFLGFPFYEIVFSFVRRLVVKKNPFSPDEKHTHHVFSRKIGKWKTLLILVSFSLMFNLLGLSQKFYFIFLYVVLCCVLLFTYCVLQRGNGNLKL
Outline: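 Purified Thermotoga maritima WecA was assayed at pH 8 (100 mM Tris-HCl, 10 mM MgCl₂, 1.1 mM C₅₅-P, 0.16 mM UDP-[¹⁴C]GlcNAc, 92.7 mM Triton X-100), final concentrations. The reaction was started by enzyme, run 30 min at 65 °C and stopped at 100 °C for 1 min. C₅₅-PP-GlcNAc was separated by TLC and scanned. IC50 was relative to a no-inhibitor control, mean of triplicates.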

[8] = biological target: T2, Phospho-N-acetylmuramoyl-pentapeptide-transferase (Bacillus subtilis (strain 168), UniProt Q03521); experiment: Competitive inhibition of Bacillus subtilis MraY using UDP-MurNAc-pentapeptide as substrate after 30 mins by Lineweaver-Burk plot
T2 sequence (Q03521 whole entry): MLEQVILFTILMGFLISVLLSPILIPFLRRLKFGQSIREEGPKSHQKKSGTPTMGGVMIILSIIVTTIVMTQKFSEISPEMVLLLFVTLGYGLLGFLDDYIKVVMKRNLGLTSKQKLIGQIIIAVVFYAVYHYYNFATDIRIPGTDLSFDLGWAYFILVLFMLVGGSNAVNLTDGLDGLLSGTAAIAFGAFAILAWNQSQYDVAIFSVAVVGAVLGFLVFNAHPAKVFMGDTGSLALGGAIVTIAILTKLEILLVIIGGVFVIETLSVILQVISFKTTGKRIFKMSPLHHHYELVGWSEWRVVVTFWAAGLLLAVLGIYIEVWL
Outline: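 B. subtilis MraY was assayed at pH 7.5 (100 mM Tris-HCl, 40 mM MgCl₂, 250 mM NaCl, 8.4 mM N-lauroylsarcosine), started by enzyme and run 30 min at 37 °C. Initial rates were taken at 0.25–1.5 mM UDP-MurNAc-[¹⁴C]pentapeptide, fixed 1 mM C₅₅-P, and several inhibitor levels. Lipid I was separated by TLC and scanned. Ki came from Lineweaver–Burk plots assuming a ping-pong Bi Bi mechanism.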

[9] = biological target: T2, Phospho-N-acetylmuramoyl-pentapeptide-transferase; experiment: Noncompetitive inhibition of Bacillus subtilis MraY using […] as substrate after 30 mins by Lineweaver-Burk plot

| SMILES | MIC (Enterococcus faecalis [1]) | MIC (Enterococcus faecium [2]) | MIC (Staphylococcus aureus [3]) | MIC (Staphylococcus aureus [4]) | MIC (Enterococcus faecalis [5]) | MIC (Enterococcus faecium [6]) | IC50 (HepG2) | Activity (Bacillus subtilis) | IC50 [7] | Ki [8] | Ki [9] |
| --- | --- | --- | --- | --- | --- | --- | --- | --- | --- | --- | --- |
| CCCCOc1ccc(-c2ccc(CC[C@H](NC(=O)[C@@H](NC(=O)N[C@H](C(=O)O)C(C)C)[C@@H]3CCNC(=N)N3)C(=O)NCCCN[C@H](C(=O)O)[C@H](O[C@@H]3O[C@H](CN)[C@@H](O)[C@H]3O)[C@H]3O[C@@H](n4ccc(=O)[nH]c4=O)[C@H](O)[C@@H]3O)cc2)cc1 | 64 µg/mL (≈ 57.5 µM) | 32 µg/mL (≈ 28.8 µM) | 32 µg/mL (≈ 28.8 µM) | 16 µg/mL (≈ 14.4 µM) | 16 µg/mL (≈ 14.4 µM) | 16 µg/mL (≈ 14.4 µM) | > 100 µg/mL |  |  |  |  |
| CC(C)C[C@@H](NC(=O)[C@@H](NC(=O)N[C@H](C(=O)O)C(C)C)[C@@H]1CCNC(=N)N1)C(=O)NCCCN[C@H](C(=O)O)[C@H](O[C@@H]1O[C@H](CN)[C@@H](O)[C@H]1O)[C@H]1O[C@@H](n2ccc(=O)[nH]c2=O)[C@H](O)[C@@H]1O | > 64 µg/mL | > 64 µg/mL | > 64 µg/mL | > 64 µg/mL | > 64 µg/mL | > 64 µg/mL |  | inactive |  |  |  |
| CC(C)C[C@H](NC(=O)[C@@H](NC(=O)N[C@H](C(=O)O)C(C)C)[C@@H]1CCNC(=N)N1)C(=O)NCCCN[C@H](C(=O)O)[C@H](O[C@@H]1O[C@H](CN)[C@@H](O)[C@H]1O)[C@H]1O[C@@H](n2ccc(=O)[nH]c2=O)[C@H](O)[C@@H]1O [MURAMYCIN D2] | > 64 µg/mL | > 64 µg/mL | > 64 µg/mL | > 64 µg/mL | > 64 µg/mL | > 64 µg/mL |  | inactive |  |  |  |
| CCCCCCOc1ccc(-c2ccc([C@H](NC(=O)[C@@H](NC(=O)N[C@H](C(=O)O)C(C)C)[C@@H]3CCNC(=N)N3)C(=O)NCCCN[C@H](C(=O)O)[C@H](O[C@@H]3O[C@H](CN)[C@@H](O)[C@H]3O)[C@H]3O[C@@H](n4ccc(=O)[nH]c4=O)[C@H](O)[C@@H]3O)cc2)cc1 | 8 µg/mL (≈ 7.19 µM) | 4 µg/mL (≈ 3.6 µM) | 8 µg/mL (≈ 7.19 µM) | 4 µg/mL (≈ 3.6 µM) | 8 µg/mL (≈ 7.19 µM) | 4 µg/mL (≈ 3.6 µM) | > 100 µg/mL |  |  |  |  |
| CC(C)[C@H](NC(=O)N[C@H](C(=O)N[C@@H](CCCCCCCc1ccc(-c2ccccc2)cc1)C(=O)NCCCN[C@H](C(=O)O)[C@H](O[C@@H]1O[C@H](CN)[C@@H](O)[C@H]1O)[C@H]1O[C@@H](n2ccc(=O)[nH]c2=O)[C@H](O)[C@@H]1O)[C@@H]1CCNC(=N)N1)C(=O)O | 16 µg/mL (≈ 14.4 µM) | 8 µg/mL (≈ 7.21 µM) | 4 µg/mL (≈ 3.6 µM) | 4 µg/mL (≈ 3.6 µM) | 4 µg/mL (≈ 3.6 µM) | 4 µg/mL (≈ 3.6 µM) | > 100 µg/mL |  |  |  |  |
| CC(C)C[C@H](NC(=O)[C@@H](NC(=O)N[C@H](C(=O)O)C(C)C)[C@@H]1CCN=C(N)N1)C(=O)NCCCN[C@H](C(=O)O)[C@H](O[C@@H]1O[C@H](CN)[C@@H](O)[C@H]1O)[C@H]1O[C@@H](n2ccc(=O)[nH]c2=O)[C@H](O)[C@@H]1O [MURAMYCIN D2] |  |  |  |  |  |  |  |  | 1230 µM | 0.0076 µM | 0.0076 µM |
| CCCCCCCCCCCCCCC[C@H](NC(=O)[C@@H](NC(=O)N[C@H](C(=O)O)C(C)C)[C@@H]1CCNC(=N)N1)C(=O)NCCCN[C@H](C(=O)O)[C@H](O[C@@H]1O[C@H](CN)[C@@H](O)[C@H]1O)[C@H]1O[C@@H](n2ccc(=O)[nH]c2=O)[C@H](O)[C@@H]1O | 4 µg/mL (≈ 3.74 µM) | 2 µg/mL (≈ 1.87 µM) | 4 µg/mL (≈ 3.74 µM) | 2 µg/mL (≈ 1.87 µM) | 4 µg/mL (≈ 3.74 µM) | 4 µg/mL (≈ 3.74 µM) |  |  | 970 µM | 0.247 µM | 0.247 µM |
| CCCCCCCCCCCCCCC[C@@H](NC(=O)[C@@H](NC(=O)N[C@H](C(=O)O)C(C)C)[C@@H]1CCNC(=N)N1)C(=O)NCCCN[C@H](C(=O)O)[C@H](O[C@@H]1O[C@H](CN)[C@@H](O)[C@H]1O)[C@H]1O[C@@H](n2ccc(=O)[nH]c2=O)[C@H](O)[C@@H]1O | 4 µg/mL (≈ 3.74 µM) | 0.25 µg/mL (≈ 0.234 µM) | 4 µg/mL (≈ 3.74 µM) | 2 µg/mL (≈ 1.87 µM) | 2 µg/mL (≈ 1.87 µM) | 0.5 µg/mL (≈ 0.467 µM) | > 100 µg/mL |  | 1340 µM | 0.698 µM | 0.698 µM |
